# In the library only some 1% were active in any assay of this set; here they are far more common.
# DDE Tn7 FP inh: disrupts Tn7 cyclic peptide binding to fibrin D-Dimer-E complex; FP displacement of FITC-Tn7 peptide from fibrin DD(E); 0% = median of compound wells per plate; inhibition, % at 8.3 µM; actives 0.13% (n = 370,000); AID 720508;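 active = inhibition above the mean of compounds falling within the control limits plus 3 SD of them, cut at about 14% in these data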;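 also: 0% = plate median of compound wells and 100% = 10 µM Aha-Tn7 peptide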
#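 Measure: % inhibition scaled between sample-field median and high-control FP; Test system: human fibrin DD(E); Quantity: 2 µM final DD(E) protein; Doses: one dose, 8.3 µM nominal; Schedule: compound with protein 10 min, then 3 h after probe, room temperature; Detection: fluorescence polarization; Medium: Tris buffer with calcium and detergent, pH 7.8.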
# PKA-R1A act: PKA-R1A complex activation; P00514+P68181; PKA-R1A dissociation, Cy5-IP20 fluorescence polarization; scaled: DMSO 0%, 113 µM cGMP 100%; activation, % at 11.4 µM; actives 0.083% (n = 340,000);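 active = percent activation above the mean of all tested compounds plus 3 SD, cut at about 19% in these data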;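 also: higher means more PKAc released from R1A so a rise in polarization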
# Tn6 DDE FP: DD(E)-Tn6 binding inhibition, primary FP screen; P02675; Fibrin DD(E) TRITC-Tn6 fluorescence polarization displacement; inhibition, % at 8.3 µM; actives 0.21% (n = 370,000);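 active = inhibition above a per-campaign cutoff: mean of compounds within control limits plus 3 SD, cut at about 15% in these data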;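 also: 0% = median of all compound wells on the plate and 100% = blocking peptide control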
# Neddyl block: inhibitors of human cullin neddylation; P61081+Q13564; TR-FRET cullin neddylation, biochemical; inhibition, % at 25 µM; actives 0.58% (n = 360,000); in the data active = inhibition above about 36%
# PKA-R2B activ: PKA-R2B complex activation | P22694+P31323 | PKA-R2B holoenzyme dissociation, Cy5-IP20 fluorescence polarization; R2B truncated from residue 108, S112A mutant; 0% DMSO only, 100% 113 µM cGMP | activation, % at 11.4 µM | actives 0.079% (n = 340,000) | AID 504700;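 active = activation above a cutoff set at the mean over all compounds plus 3 SD, cut at about 18% in these data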;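 also: higher means more holoenzyme dissociation and a rise in polarization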
# Target sequence (P31323 whole entry, looked up, other chains not shown, the tested form may be a part): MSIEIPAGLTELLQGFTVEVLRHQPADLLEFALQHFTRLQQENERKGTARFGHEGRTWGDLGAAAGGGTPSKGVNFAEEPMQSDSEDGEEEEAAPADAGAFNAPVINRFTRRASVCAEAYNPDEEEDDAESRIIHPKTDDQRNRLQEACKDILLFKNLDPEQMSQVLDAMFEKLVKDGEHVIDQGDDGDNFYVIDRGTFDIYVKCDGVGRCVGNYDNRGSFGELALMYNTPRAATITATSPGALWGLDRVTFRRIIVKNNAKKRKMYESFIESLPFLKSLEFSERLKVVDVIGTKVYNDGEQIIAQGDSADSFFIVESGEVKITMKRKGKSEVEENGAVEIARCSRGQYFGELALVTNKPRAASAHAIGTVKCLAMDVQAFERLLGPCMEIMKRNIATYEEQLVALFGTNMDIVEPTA
# * marks the source's active call; other numbers are inactive results; / = not tested or not shown; + = active, no number.
SMILES,DDE Tn7 FP inh,PKA-R1A act,Tn6 DDE FP,Neddyl block,PKA-R2B activ
Cc1cc2nc(-c3ccc(=O)[nH]c3)n(C)c2cc1C,-8,-5,-4,28,2
Cc1ccc(-c2cc(C(=O)NCCCN3CCOCC3)c3ccccc3n2)cc1,-4,-2,2,53*,-3
COc1cc(C(=O)Nc2ccc3oc(-c4cccnc4)nc3c2)cc(OC)c1OC,-3,-1,-1,26,7
CC(C)(C)NC(=O)C(c1ccncc1)n1c(=O)c(-c2ccccc2)nc2ccccc21 (stereo unspecified),8,/,-1,50*,/
COc1ccc(N2CCN(CCNS(=O)(=O)c3c(C(C)C)cc(C(C)C)cc3C(C)C)CC2)cc1,13,/,9,/,/
Nc1ccc(O)cc1C(=O)OCC(=O)c1ccc(C2CCCCC2)cc1,0,7,-13,40*,2
c1ccc2nc(-c3nc4ccccc4o3)ccc2c1,0,-2,6,40*,0
CC(C)(C)NC(=O)COC(=O)c1ccccc1Nc1ccc(SC(F)F)cc1,-2,6,-3,38,11
COc1cccc(N2CCN(C(=O)c3cccn4c(=O)c5c(C)c(C)sc5nc34)CC2)c1,-6,-5,1,38*,-2
COc1ccc2[nH]c(=O)c(-c3nnn(-c4ccc(Cl)nc4)n3)cc2c1,/,-10,/,32*,-10
Cc1ccc(-c2nc3ccc(C)cn3c2Cc2cccc(F)c2)cc1,7,/,2,33,/
O=C(NCCc1ccccc1)OCc1cn(Cc2cc(F)cc(F)c2)nn1,-2,/,-7,/,/
O=[n+]1cc(-c2ccccc2)n([O-])c2c1CCCCC2,-10,6,0,6,-3
CCOC(=O)CC(=O)CSc1ccc2nnc(-c3ccc(F)cc3)n2n1,-2,-3,2,40*,-9
CCOC(=O)c1ccc(N2C=C(C(=O)OC)C(c3ccc(OC)c(O)c3)C(C(=O)OC)=C2)cc1,9,4,-1,11,-4
CC(C)(C)NC(=O)C(c1ccc(C(F)(F)F)cc1)n1c(=O)c(-c2ccccc2)nc2ccccc21 (stereo unspecified),0,/,-2,31,/
COC(=O)c1cc(OC)c(OC)c(OC)c1[N+](=O)[O-],-1,-8,5,17,-11
Nc1nc2c(ncn2[C@@H]2O[C@H](C(=O)N[C@H](Cc3ccccc3)C(=O)NCCCc3ccccc3)[C@@H](O)[C@H]2O)c(=O)[nH]1,0,/,2,/,/
O=C(NCc1cccc(C(F)(F)F)c1)O[C@H]1CC[C@@]23CCCN2C(=O)CCC[C@H]3C1,0,/,11,/,/
C=CCNC(=O)c1ccsc1N,9,/,17*,-5,/
CCOC(=O)c1cc2c(=O)n3ccccc3nc2n(CCOC)c1=NC(=O)C(C)(C)C,1,-9,5,/,-13
CCc1nnc(NC(=O)c2ccc(-c3ccccc3Cl)o2)s1,-4,-1,1,45*,-1
COc1ccc(-c2cc3ccccc3n2CC(O)CNC(CO)(CO)CO)cc1 (stereo unspecified),-5,1,-4,45*,6
COC(=O)C1=C(C)N(Cc2ccccc2C(F)(F)F)C(=NCc2ccccc2C(F)(F)F)NC1c1cccc(C(F)(F)F)c1 (stereo unspecified),9,/,1,/,/
CCCCCCCC(=O)N[C@H]1CC[C@@]23CCCN2C(=O)CCC[C@H]3[C@H]1C,-6,/,0,/,/
SMILES,DDE Tn7 FP inh,PKA-R1A act,Tn6 DDE FP,Neddyl block,PKA-R2B activ
COC(=O)[C@]12C[C@H](CC(=O)NCCC(C)C)C(=O)N(CCC3=CCCCC3)C1=C[C@H](C1CCCC1)O[C@@H]2C,-4,/,-5,/,/
Cc1ccc2c(c1)-c1c(cnn1CC(=O)NCCc1ccccc1F)CO2,-5,/,-9,/,/
O=C(COc1ccc2c3c(c(=O)oc2c1)CCCC3)N[C@@H](Cc1ccccc1)C(=O)O,2,-10,-1,45*,-4
Cc1cc(Oc2cccnc2)ccc1NC(=O)CCc1c[nH]c2ccccc12,4,/,8,/,/
Cc1cc(/C=N/NC(=O)c2cccs2)c(C)n1-c1ccccc1,2,0,1,40*,-3
COC(=O)C1CN(Cc2ccccc2)CCS(=O)(=O)N1Cc1cn(Cc2ccccc2Br)nn1 (stereo unspecified),-2,/,6,/,/
CCC[C@H]1[C@@H](NC(=O)C2CCOC2)CC[C@@]23CCCN2C(=O)CCC[C@@H]13 (stereo partly specified),-1,/,1,/,/
Cc1cc(/C=C2\C(=N)N3N=C(c4ccco4)SC3=NC2=O)c(C)n1Cc1ccccc1,8,-10,7,40*,6
CCc1nnc(NC(=O)c2cccc(S(=O)(=O)N(C)c3ccccc3)c2)s1,7,-6,-6,8,-3
COC(=O)c1sc(-c2ccc(C(C)(C)C)cc2)cc1NC(=O)CSCC(=O)O,-5,2,0,40*,3
Cc1ccc(C(=O)Nc2sc3c(c2C(=O)O)CCCC3)o1,-5,-16,2,51*,-7
CN(C)c1ccc(N=c2sc3ccccc3n2C)cc1,-3,-13,-6,1,2
Cn1c(=O)c(Nc2ccc(Cl)cc2)c2c3c(cccc31)C(=O)c1ccccc1-2,36*,/,4,/,/
Fc1ccccc1-c1nc2nc3ccccc3nc2n1CC1CCCO1 (stereo unspecified),-4,-3,1,46*,-2
CCCN(CCC)CCNC(=O)c1cc2c(=O)n(C)c3ccccc3c2n1C,-1,-6,-1,44*,-7
Cc1cccc(C(=O)NCC(=O)NCCCSc2ccccc2)c1,7,-9,0,11,1
COc1ccc(C(=O)Nc2ccc3oc(-c4cccnc4)nc3c2)cc1OC,0,-1,-1,41*,-12
O=C1CC(c2ccccc2)c2cc(O)ccc2O1 (stereo unspecified),-4,9,9,3,-7
O=C(CSc1nc2sc3c(c2c(=O)n1-c1ccc(Cl)cc1)CCCC3)c1ccccc1Cl,-6,/,-5,/,/
CCOc1ccc(C2=Nc3ccc(Br)cc3C(c3ccc(N4CCOCC4)cc3)=NN2)cc1,0,7,2,/,-9
Cc1sc2nc3ccc(NCc4ccco4)nn3c(=O)c2c1C,-3,-8,-2,39*,-11
CN(C)c1nc(OCc2ccccc2)c2ncc(=O)[nH]c2n1,-2,-2,1,44*,-3
S=c1[nH]nc(-c2cc(-c3ccccc3)n[nH]2)n1/N=C/C(Br)=C/c1ccccc1,3,/,-1,54*,/
CNC(=O)c1c(NC(=O)c2cccc(C)c2)sc2c1CCC2,-2,-11,-14,49*,-4
CCC(C)(C)C1CCc2c(sc(NC(=O)c3ccccc3C(=O)O)c2C#N)C1 (stereo unspecified),8,8,2,69*,-2
COc1ccc(OC)c(C=NNC(=O)c2ccccc2NS(=O)(=O)c2cccs2)c1,4,-19,10,34*,10

# High-throughput results as filed in PubChem.
